From PubChem BioAssay
Rows were chosen to be rich in hits. Some 5.9% of all compounds tested hit in one or more screens of this group.
Pf Dd2 inh: P. falciparum Dd2 growth inhibition. SYBR Green, 72 h; hits give low values. activity change, % at 10 µM. 94,000 compounds, 2.3% hits. AID 1159554; in the data active = activity change below about -80%; inconclusive = no clear call, values can overlap the other calls
IDH1 mut inh: IDH1 R132H (human) inhibition; AID 624101; inhibition, % at 10 µM; O75874; IDH1 R132H reductase, diaphorase/resazurin fluorescence, 60 min; 70,000 compounds, 0.18% hits; in the data active = inhibition above about 34%; inconclusive = no clear call, values can overlap the other calls; inactive = below about 11%
KDM4C inh: inhibitors of human demethylase GASC-1 KDM4C; Q9H3R0; GST-KDM4C 2-372, H3K9me3 peptide, LANCE TR-FRET; inhibition, % at 12.5 µM; 96,000 compounds, 0.15% hits;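 active = mean replicate inhibition above about 25%, with at least 55% of replicates also reaching it, limit read from the data, passing the limit was not always enough; inconclusive = only one of those two conditions met; inactive = neither condition met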
Target sequence (Q9H3R0 2-372 limits assumed): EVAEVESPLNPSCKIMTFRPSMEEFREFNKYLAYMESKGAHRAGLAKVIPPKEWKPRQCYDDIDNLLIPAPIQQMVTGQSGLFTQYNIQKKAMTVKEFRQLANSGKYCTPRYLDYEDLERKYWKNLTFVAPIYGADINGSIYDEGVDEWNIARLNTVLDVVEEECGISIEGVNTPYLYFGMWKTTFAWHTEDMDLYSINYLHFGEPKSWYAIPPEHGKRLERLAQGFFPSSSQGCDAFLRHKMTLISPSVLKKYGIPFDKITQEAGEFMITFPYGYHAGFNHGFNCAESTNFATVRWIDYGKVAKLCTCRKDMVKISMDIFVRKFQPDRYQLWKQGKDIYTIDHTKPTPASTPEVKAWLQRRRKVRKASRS
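Test system – GST-tagged GASC-1 (JMJD2C) catalytic fragment, aa 2-372 · Medium – HEPES buffer, pH 7.5, plus ascorbate · Reagent – H3K9me3 peptide with Fe(II)/2OG · Compound – one test concentration per compound · Timing – 30 min reaction, 60 min detection, RT · Technique – TR-FRET with Eu antibody and ULight streptavidin, EDTA stop · Read-out basis – inhibition from TR-FRET ratio decrease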
T cruzi growth-1: blocks T. cruzi growth in NIH3T3 culture; 77,000 compounds, 5.9% hits; T. cruzi beta-gal in NIH3T3, GalScreen luminescence, 90 h; inhibition, % at 8.34 µM;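 active = mean inhibition above about 93%, with at least 55% of replicates each passing it, limit read from the data, passing the limit was not always enough; inconclusive = only one of those two conditions holds; inactive = neither condition holds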
T cruzi growth-2: inhibitors of T. cruzi proliferation; AID 651739; inhibition, % at 8.35 µM; 5,600 compounds, 72% hits; T. cruzi beta-gal in NIH3T3, GalScreen luminescence, 90 h; shares compounds with T cruzi growth-1;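 active = mean replicate inhibition above about 95% and at least 55% of replicates individually reaching it, limit read from the data; inconclusive = only one of the two criteria is met; inactive = neither criterion is met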
T cruzi growth-3: blocks T. cruzi growth in NIH3T3 host cells. 5,600 compounds, 21% hits. inhibition, % at 2.09 µM. AID 651740. shares compounds with T cruzi growth-1. T. cruzi beta-gal in NIH3T3, GalScreen luminescence, 90 h;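 active = mean inhibition above about 95%, with at least 55% of replicates also reaching it, limit read from the data; inconclusive = meets just one of the two conditions; inactive = meets neither condition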
NIH3T3 tox: cytotoxicity in mouse NIH/3T3 fibroblasts | shares compounds with T cruzi growth-1 | NIH/3T3 viability, CellTiter-Glo ATP luminescence, 90 h | cytotoxicity (signal decrease), % at 8.35 µM | 5,600 compounds, 14% hits | AID 651742;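 active = mean signal decrease across replicates above about 35% based on untreated-well scatter, with enough replicates individually passing, limit read from the data; inconclusive = no rule stated though some were filed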
NIH3T3 tox 2: kills mouse NIH/3T3 fibroblasts; inhibition, % at 24.9 µM; 5,600 compounds, 56% hits; NIH/3T3 viability, CellTiter-Glo ATP luminescence, 90 h; shares compounds with T cruzi growth-1;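 active = mean loss of cell viability signal at or above a set limit, and enough replicates individually reaching it; inconclusive = meets only the mean limit or only the replicate share; inactive = meets neither condition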
Numbers stand for hits; i = inactive; ? = inconclusive; nt = not tested or not shown; ! = repeats disagree.

SMILES	Pf Dd2 inh	IDH1 mut inh	KDM4C inh	T cruzi growth-1	T cruzi growth-2	T cruzi growth-3	NIH3T3 tox	NIH3T3 tox 2
Cc1ncc([N+](=O)[O-])n1Cc1n[nH]c(=S)n1C	nt	i	nt	nt	nt	nt	nt	nt
Cc1ccc(S(=O)(=O)Nc2ccc3c(c2)C(=O)N([C@H](C)CO)C[C@@H](C)[C@@H](CN(C)S(=O)(=O)c2ccccc2)OCCCC[C@@H](C)O3)cc1	i	i	i	nt	nt	nt	nt	nt
COc1ccc2c3c([nH]c2c1)[C@@H](CO)N(Cc1ccccc1OC)CC31CCN(C(C)=O)CC1	i	nt	nt	nt	nt	nt	nt	nt
Cc1ccc(CCC(=O)Nc2cc(Cl)cc(Cl)c2)o1	nt	i	nt	nt	nt	nt	nt	nt
Cc1ccc(S(=O)(=O)N(C)C[C@@H]2Oc3ncc(/C=C/c4ccccc4)cc3C(=O)N([C@H](C)CO)C[C@@H]2C)cc1	i	i	i	120	102	i	i	54
C[C@H](CO)N1C[C@H](C)[C@H](CN(C)C(=O)Nc2ccc(C(F)(F)F)cc2)Oc2c(NC(=O)c3ccc(-c4nccs4)cc3)cccc2C1=O	i	nt	i	116	102	i	i	84
O=S(=O)(c1cccc(F)c1)N1CC[C@@H]2[C@@H](CO)Nc3ccc(C#Cc4ccccc4F)cc3[C@@H]21	i	nt	i	?	104	112	i	i
COc1ccc(S(=O)(=O)N(C)CC(=O)Nc2cccc(Cl)c2C)cc1OC	nt	i	nt	nt	nt	nt	nt	nt
COc1cccc(NC(=O)N(C)C[C@@H]2Oc3cc(C#Cc4ccc(F)cc4)ccc3S(=O)(=O)N([C@@H](C)CO)C[C@@H]2C)c1	-86	nt	i	98	102	107	45	i
COc1ccc(OC)c(S(=O)(=O)N2CCC(C(=O)Nc3cc(Cl)ccc3Oc3ccccc3)CC2)c1	nt	i	nt	nt	nt	nt	nt	nt
COc1ccc(NC(=O)Nc2ccc3c(c2)CC(=O)N([C@H](C)CO)C[C@@H](C)[C@H](CN(C)CC2CCCCC2)O3)cc1	i	i	i	101	96	i	i	106
COc1cc(OC)c(NC(=O)COc2ccc([N+](=O)[O-])cc2)cc1Cl	nt	i	nt	nt	nt	nt	nt	nt
C[C@H]1CCCCO[C@H](CN(C)Cc2ccc3c(c2)OCO3)[C@@H](C)CN([C@@H](C)CO)C(=O)c2cc(NS(=O)(=O)c3ccc(F)cc3)ccc2O1	i	i	i	i	nt	nt	nt	nt
CCC(=O)N1CCCCN2[C@@H](CO)[C@@H](c3ccc(/C=C/c4ccccc4)cc3)[C@@H]2C1	i	nt	i	118	99	i	i	105
CC(C)CC#Cc1ccc2c(c1)O[C@H](CN(C)C(=O)c1ccccc1F)[C@H](C)CN([C@H](C)CO)S2(=O)=O	i	i	i	105	105	i	?	104
COc1ccc(C#Cc2ccc([C@H]3[C@@H](CO)N4CCCCN(C(=O)c5ccncc5)C[C@H]34)cc2)cc1	i	nt	i	101	102	i	i	106
COc1ccc(S(=O)(=O)N(C)C[C@H]2Oc3cc(C#CC4CC4)ccc3S(=O)(=O)N([C@@H](C)CO)C[C@@H]2C)cc1	i	i	i	102	97	i	53	67
O=C(Nc1cc(F)ccc1F)N1CCCCN2[C@H](C1)[C@H](c1ccc(-c3ccccc3)cc1)[C@@H]2CO	i	nt	i	99.2	107.6	i	i	i
C[C@@H]1CN([C@H](C)CO)C(=O)c2cccc(NC(=O)CCCCCC(=O)Nc3ccccc3N)c2O[C@H]1CN(C)Cc1ccc(-c2ccccc2)cc1	-92	nt	i	?	i	i	i	i
Cc1ccc2ccc(C(Nc3ccccn3)c3cccc([N+](=O)[O-])c3)c(O)c2n1 (stereo not given)	nt	i	nt	nt	nt	nt	nt	nt
C[C@H]1CN([C@@H](C)CO)C(=O)c2cccc(N(C)C)c2O[C@H]1CN(C)Cc1ccc(C(F)(F)F)cc1	i	i	i	i	nt	nt	nt	nt
O=C(COc1ccc(C(=O)Nc2ccc(F)cc2)cc1)Nc1ccccc1C(F)(F)F	nt	i	nt	nt	nt	nt	nt	nt
COC(=O)c1c(NC(=O)CC2Nc3cccc4cccc(c34)NC2=O)sc(C)c1C (stereo not given)	nt	i	nt	nt	nt	nt	nt	nt
O=C(C[C@H]1CC[C@H]2[C@@H](COC[C@@H](O)CN2CC2CCCCC2)O1)NCc1ccc(F)cc1	nt	nt	i	i	nt	nt	nt	nt
C[C@H](CO)N1C[C@H](C)[C@@H](CN(C)Cc2ccc(Oc3ccccc3)cc2)Oc2c(NC(=O)C3CCCCC3)cccc2C1=O	i	nt	i	?	104	i	i	104
SMILES	Pf Dd2 inh	IDH1 mut inh	KDM4C inh	T cruzi growth-1	T cruzi growth-2	T cruzi growth-3	NIH3T3 tox	NIH3T3 tox 2
Cc1ccccc1S(=O)(=O)N(C)C[C@H]1OCc2ccccc2-c2c(n(C)c3ccccc23)C(=O)N([C@@H](C)CO)C[C@@H]1C	-85	nt	i	?	101	i	i	?
CCC(=O)N1CCCCN2[C@H](C1)[C@H](c1ccc(-c3cccnc3)cc1)[C@@H]2CO	i	nt	i	113	i	i	i	i
C[C@@H]1CCCCO[C@@H](CN(C)C(=O)Nc2ccc3c(c2)OCO3)[C@H](C)CN([C@H](C)CO)C(=O)c2cc(NC(=O)Nc3cccc4ccccc34)ccc2O1	i	i	i	nt	nt	nt	nt	nt
Cc1noc(C)c1NC(=O)N(C)C[C@@H]1Oc2c(NS(=O)(=O)c3c(C)noc3C)cccc2C(=O)N([C@H](C)CO)C[C@@H]1C	i	i	i	102	102	i	i	i
O=C(CSc1nnnn1-c1ccccc1)Nc1ccc(-c2ccc([N+](=O)[O-])cc2)cc1	nt	i	nt	nt	nt	nt	nt	nt
CCC(=O)N1CCCCN2[C@H](C1)[C@H](c1ccc(/C=C/c3ccccc3)cc1)[C@@H]2CO	i	nt	i	105	i	i	i	103
Cc1cccc(S(=O)(=O)N2CCCCN3[C@@H](CO)[C@H](c4ccc(C#C[C@@H](C)O)cc4)[C@@H]3C2)c1	i	nt	i	i	nt	nt	nt	nt
COc1cccc(C#Cc2ccc([C@H]3[C@@H](C#N)N(C(=O)c4ccccn4)[C@@H]3CO)cc2)c1	i	nt	i	i	nt	nt	nt	nt
C[C@H](CO)N1C[C@H](C)[C@@H](CN(C)Cc2ccc(C(F)(F)F)cc2)Oc2ccc(NC(=O)Cc3ccccc3)cc2CC1=O	i	i	i	106	i	101	i	104
Cc1ccc(S(=O)(=O)Nc2ccc3c(c2)C(=O)N([C@@H](C)CO)C[C@@H](C)[C@@H](CN(C)Cc2ccc4c(c2)OCO4)OCCCC[C@@H](C)O3)cc1	i	i	i	i	nt	nt	nt	nt
Cc1ccc2nc(-c3ccc(NC(=O)CSc4nncn4C)cc3)sc2c1	nt	i	nt	nt	nt	nt	nt	nt
CNC[C@@H]1OCCCC[C@@H](C)Oc2ccc(NC(=O)Nc3ccc(C(F)(F)F)cc3)cc2C(=O)N([C@@H](C)CO)C[C@H]1C	i	nt	i	?	i	i	i	i
